# Measured values collected from several papers.
# Compare with care: the assays were run in different laboratories.
# Target: Dual specificity protein kinase CLK1 (CLK1, Homo sapiens, UniProt P49759)
Structure (SMILES),assay,conditions,endpoint,result
CCCS(=O)(=O)Nc1ccc(F)c(C(=O)c2c[nH]c3ncc(-c4ccc(Cl)cc4)cc23)c1F,"enzyme activity, inhibitor",1 µM,inhibition,< 10%
COc1cc(Cl)c(C(=O)N[C@@H](CN[C@H]2CC[C@@H](N)CC2)Cc2ccc(C#N)cc2)cc1-c1ccc(CN[C@H](C)c2ccc(C)cc2)o1,"enzyme activity, inhibitor",1 µM,remaining activity,91%
O=C(Nc1cnn(-c2csc(C(=O)NC3COC3)c2)c1)Nc1c(F)cccc1Cl,"enzyme activity, inhibitor",5 µM,remaining activity,74.9%
O=C1Nc2ccc(Cl)cc2C1=Cc1cc(Cl)c(O)c(Cl)c1,cell-free assay,0.5 µM,remaining signal,85%
CNCc1ccccc1-c1csc([C@@H](C)Nc2nc(C)nc3cc(OC)c(OC)cc23)c1,"cell-free assay, competition with immobilised ligand",1 µM,remaining binding,98%
C[S+]([O-])c1ccc(-c2nc(-c3ccncc3)c(-c3ccc(F)cc3)[nH]2)cc1 (stereo not shown),cell-free assay,0.5 µM,remaining signal,101%
CC(=O)N1CCC(c2ccc(C(=O)NC(=N)N)cc2C(F)(F)F)CC1,"cell-free assay, competition with immobilised ligand",1 µM,remaining binding,100%
Cc1cnc(NC2CCOCC2)nc1-n1cnc(C(=O)NC(CN)c2cc(F)cc(Cl)c2)c1 (stereo not shown),"enzyme activity, inhibitor, radiometric",1 µM,remaining activity,62%
O=C(NCc1ncc(C(F)(F)F)cc1Cl)c1ccc2c(c1)C1(CCS(=O)(=O)CC1)[C@H](C1CC1)N2S(=O)(=O)c1ccc(F)cc1,"cell-free assay, competition with immobilised ligand",1 µM,remaining binding,100%
Cc1ccc(NC(=O)c2ccc(C)c(C(F)(F)F)c2)cc1C#Cc1nn(C2CCC(O)CC2)c2ncnc(N)c12 (stereo not shown),cell-free assay,10 µM,remaining signal,64%
CC(C)(C)c1nc2c(s1)c1nc(N)ncc1c1ccc(NS(=O)(=O)c3c(F)cccc3F)c(F)c12,"enzyme activity, inhibitor, radiometric",1 µM,remaining activity,91%
COc1cc(-c2cc(-c3ccc(N4CCNCC4)cc3)cnc2C)cc(OC)c1OC,"enzyme activity, inhibitor",0.1 µM,inhibition,1%
Nc1ncnc2occ(-c3ccc(NC(=O)Nc4cc(C(F)(F)F)ccc4F)cc3)c12,"cell-free assay, inhibitor",20 µM,remaining signal,0.65%
CNC(=O)c1ccc(Nc2ncc(C(F)(F)F)c(NCc3nccnc3N(C)S(C)(=O)=O)n2)cc1,"cell-free assay, competition with immobilised ligand",0.1 µM,remaining binding,23%
Cn1cnc(Br)c1C1=CN(c2ncnc3[nH]cnc23)CCS1,"enzyme activity, inhibitor, radiometric",2 µM,inhibition,96.1%
O=C(O)[C@H]1[C@H](Cn2nnc3ccccc3c2=O)CC[C@@H]1C(=O)c1ccc(OCCC2CCOCC2)cc1,"cell-free assay, competition with immobilised ligand",1 µM,remaining binding,98%
c1nc2c(Nc3ccc4c(c3)OCCO4)nc(Nc3ccc4c(c3)OCCO4)nc2[nH]1,"enzyme activity, inhibitor",10 µM,activity vs control,2.2%
COc1cc2ncnc(Nc3ccc(Oc4ccccc4)c(C)c3C)c2cc1OC,"enzyme activity, inhibitor",1 µM,inhibition,3%
Cc1cc(-n2nc(Cc3cc(F)cc(C(F)(F)F)c3)nc2C)ccc1C(N)=O,"cell-free assay, competition with immobilised ligand",1 µM,remaining binding,86%
Oc1cccc(-c2nc(N3CCOCC3)c3oc4ncccc4c3n2)c1,cell-free assay,0.5 µM,remaining signal,85.2%
O=C(N1CCS(=O)(=O)CC1)N1C[C@H](c2ccc(OC(F)(F)F)cc2)C[C@H](c2nc(C3CC3)no2)C1,"cell-free assay, competition with immobilised ligand",1 µM,remaining binding,98%
C#Cc1cccc(Nc2ncnc3cc(OCCOC)c(OCCOC)cc23)c1,cell-free assay,0.5 µM,remaining signal,107%
